Experimental data: ChEMBL document CHEMBL1140038, “Synthesis and evaluation of indolinyl- and indolylphenylacetylenes as PET imaging agents for beta-amyloid plaques” (Bioorg Med Chem Lett, 2008)
pKi: −log10 of the molar value. Active and inactive are the calls of the source. No cut-off for these calls is given here.

Assays:
[1] = molecular target: T1, Amyloid-beta precursor protein (Homo sapiens, UniProt P05067); experiment: Displacement of [125I]IMPY from beta-amyloid plaques in AD patient brain
Outline: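 Competition binding against the radioligand [125I]IMPY (6-iodo-2-(4'-dimethylamino-)phenylimidazo[1,2-a]pyridine). Tissue: homogenates of postmortem AD brain. Reported as Ki.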

[2] = molecular target: T1, Amyloid-beta precursor protein; experiment: Binding affinity to beta-amyloid in gray matter of AD patent brain; assay type: tissue-based; settings: tested as the 18F-labelled form
[3] = Drug level in mouse brain after 3 hrs; assay type: ADME, tissue-based; settings: read-out: Drug uptake
Outline: (§1)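 [18F]-labelled ligands, HPLC-purified to >97% radiochemical purity, given by injection to normal mice. Brain radioactivity measured at 2 min, 2 h and 3 h after injection. Expressed as % injected dose per gram of tissue.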

[4] = Drug level in mouse brain after 2 mins; assay type: ADME, tissue-based; settings: read-out: Drug uptake; outline: as §1
[5] = Partition coefficient, log P of the compound; assay type: physicochemical; settings: octanol/water
Outline: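 Partition coefficient measured for the HPLC-purified [18F]-radiolabelled ligands at pH 7.4. Reported as log P.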

[6] = Drug level in mouse brain after 2 hrs; assay type: ADME, tissue-based; settings: read-out: Drug uptake; outline: as §1

T1 sequence (P05067 whole entry): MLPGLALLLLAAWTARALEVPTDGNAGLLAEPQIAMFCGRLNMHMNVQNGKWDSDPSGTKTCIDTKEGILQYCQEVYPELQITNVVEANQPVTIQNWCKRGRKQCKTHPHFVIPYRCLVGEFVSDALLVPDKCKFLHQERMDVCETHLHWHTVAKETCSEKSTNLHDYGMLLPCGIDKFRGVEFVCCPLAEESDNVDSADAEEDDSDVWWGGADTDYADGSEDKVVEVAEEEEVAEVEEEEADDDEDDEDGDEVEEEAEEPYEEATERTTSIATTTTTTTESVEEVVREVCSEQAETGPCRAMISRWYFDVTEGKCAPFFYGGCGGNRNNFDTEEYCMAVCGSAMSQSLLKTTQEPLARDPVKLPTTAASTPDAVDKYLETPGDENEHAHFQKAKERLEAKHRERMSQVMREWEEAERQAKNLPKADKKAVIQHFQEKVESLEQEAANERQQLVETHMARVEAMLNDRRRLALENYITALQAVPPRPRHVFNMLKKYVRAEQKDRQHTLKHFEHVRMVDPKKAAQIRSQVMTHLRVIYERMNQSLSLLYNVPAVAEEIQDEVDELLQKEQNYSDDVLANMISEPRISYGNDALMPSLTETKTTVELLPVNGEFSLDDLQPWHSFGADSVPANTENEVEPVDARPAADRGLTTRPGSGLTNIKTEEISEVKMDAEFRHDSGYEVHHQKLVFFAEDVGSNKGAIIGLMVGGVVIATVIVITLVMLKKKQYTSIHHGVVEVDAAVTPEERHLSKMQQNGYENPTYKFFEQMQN

SMILES	pKi [1]	Activity [2]	tissue uptake at 3 h [3]	tissue uptake at 2 min [4]	logP [5]	tissue uptake at 2 h [6]
FCCOCCOCCOc1ccc(C#Cc2ccc3c(c2)CCN3)cc1	8.40	Active	–	–	–	–
[18F]CCOCCOCCOc1ccc(C#Cc2ccc3[nH]ccc3c2)cc1	–	–	2.1 %ID/g	2.43 %ID/g	2.56	–
FCCOCCOCCOc1ccc(C#Cc2ccc3[nH]ccc3c2)cc1	8.82	Active	–	–	–	–
[18F]CCOCCOCCOc1ccc(C#Cc2ccc3c(c2)CCN3)cc1	–	–	–	4.5 %ID/g	2.95	1.71 %ID/g
